Data from PubChem BioAssay AID504654 (Molecular Libraries Program, Specialized Chemistry Center, …, 2011).
pIC50: −log10 of the molar value. The source made the active and inactive calls.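 The calls were made as follows: active = IC50 of at least 20 µM; inactive = IC50 below 20 µM.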

Biological target: HeLa ODD-luciferase turnover, degradation rate luminescence
Test: p97-independent proteasomal reporter degradation blockers – cell-based, HeLa, luminescence, counter-screen for p97 inhibitor project, SAR follow-up (AID 504654)
Method in brief: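 Assay system: Human HeLa line with stable ODD-luciferase reporter | Detection: Luminescence after luciferin substrate addition | Read-out: IC50 from Langmuir fit of percent remaining degradation rate | Reagent: MG132 4 µM proteasome block before chase, then washed out | Times: 1 h MG132 block, 70/90/120/150 min chase | Control set: DMSO wells as reference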

SMILES | IC50 | pIC50
COc1cccc2c(NCc3ccccc3)nc(NCc3ccccc3)nc12 | inactive | –
COc1cccc2c(NCc3ccccc3)nc(-n3c(=O)oc4ccccc43)nc12 | – | < 4.70
c1ccc(CNc2nc(N3CCOc4ccccc43)nc3ccsc23)cc1 | inactive | –
COc1cccc2c(NCc3ccccc3)nc(Nc3cccc(Cl)c3)nc12 | inactive | –
Fc1cccc(CNc2nc(NCc3ccccc3)c3ccccc3n2)c1 | inactive | –
COc1cccc2c(NCc3ccccc3)nc(NCc3cccs3)nc12 | inactive | –
FC(F)(F)c1ccc(CNc2nc(NCc3ccccc3)c3ccccc3n2)cc1 | inactive | –
COc1cccc2c(NCc3ccccc3)nc(Nc3nc4ccccc4n3C)nc12 | inactive | –
Brc1cccc(CNc2nc(NCc3ccccc3)c3ccccc3n2)c1 | inactive | –
Cc1ccc(CNc2nc(NCc3ccccc3)c3ccccc3n2)cc1 | inactive | –
